Test results published in publication PMC2903848 (The FEBS journal, 2010).

Experiments:
PRMT6 = PRMT6 (Homo sapiens, UniProt Q96LA8); experiment: In vitro methylation of GST-GAR by recombinant GST-PRMT6; assay type: biochemical; conditions: 30μM compound, GST-GAR substrate
Procedure, shortened: (§1)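 Recombinant GST-PRMT6 or GST-PRMT8 was concentrated on a micron 10 filter and reacted with GST-GAR substrate and [3H]SAM plus 30μM test compound. Reactions were quantified by densitometry. Representative of at least three independent experiments.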

Th2 cells = experiment: Th2 cell IL-4 production by ELISA; assay type: cell-based, mice; conditions: 100μM
Procedure, shortened: (§2)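 Balb/c T helper cells isolated by magnetic beads, cultured in RPMI with plate-bound anti-CD3 1μg/mL, anti-CD28 2μg/mL and IL-2. Th1 skewed with rIL-12 5ng/mL and anti-IL-4 10 μg/mL (IFNγ line); Th2 with rIL-4 10 ng/mL and anti-IFNγ 10 μg/mL (IL-4 line). Day-7 cells at 1 × 10^6 cells/mL restimulated with plate-bound anti-CD3 (1μg/mL) for 24 h with compound or DMSO. Supernatant cytokine measured by ELISA; at least three experiments.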

[1] = molecular target: T1, recombinant human GST-PRMT4 (Homo sapiens, UniProt Q86X55); experiment: In vitro methylation of histone 3 by recombinant GST-PRMT4; assay type: biochemical; conditions: read-out: PRMT4 IC50; recombinant human GST-PRMT4, histone 3 as substrate
T1 sequence (Q86X55 1-608): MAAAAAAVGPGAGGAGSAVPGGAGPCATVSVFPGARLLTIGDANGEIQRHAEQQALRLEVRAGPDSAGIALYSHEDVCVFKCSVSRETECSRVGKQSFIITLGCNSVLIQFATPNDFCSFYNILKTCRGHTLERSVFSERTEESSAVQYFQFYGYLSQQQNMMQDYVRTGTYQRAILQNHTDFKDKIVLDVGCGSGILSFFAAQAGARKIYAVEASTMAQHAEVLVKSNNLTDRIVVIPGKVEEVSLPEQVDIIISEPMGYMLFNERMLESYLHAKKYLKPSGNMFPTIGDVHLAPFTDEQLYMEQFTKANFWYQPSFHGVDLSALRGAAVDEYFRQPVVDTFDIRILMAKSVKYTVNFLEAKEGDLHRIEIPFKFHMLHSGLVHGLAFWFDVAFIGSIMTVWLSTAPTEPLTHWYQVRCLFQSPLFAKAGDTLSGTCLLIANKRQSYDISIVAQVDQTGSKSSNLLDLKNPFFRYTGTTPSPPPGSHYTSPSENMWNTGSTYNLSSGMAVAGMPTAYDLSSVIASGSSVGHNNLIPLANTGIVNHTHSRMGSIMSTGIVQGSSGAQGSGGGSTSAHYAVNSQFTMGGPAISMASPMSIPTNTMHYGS
Procedure, shortened: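 Recombinant human GST-PRMT4 methylated recombinant histone 3 in the presence of [3H]SAM and increasing concentrations of test compound. Methylation was quantified by densitometry, and IC50 was calculated by linear regression. Representative of at least three independent experiments.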

[2] = system: IL-4 promoter (−760 to +68) in Jurkat cells; experiment: IL-4 promoter luciferase reporter in Jurkat cells; assay type: cell-based, human; conditions: 18hrs pretreatment then 6hr PMA/Ionomycin, 100μM (Adox 20μM)
Procedure, shortened: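 Jurkat cells in RPMI, electroporated (280V, 975μF) with IL-4 promoter luciferase reporter (3μg) plus thymidine kinase-driven Renilla luciferase (10ng) as internal control. Compounds in DMSO, vehicle control DMSO; 18 h pretreatment, then 6 h stimulation with 50 ng/mL PMA plus ionomycin. Dual luciferase read-out, firefly normalised to Renilla. At least three independent experiments.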

PRMT1/NIP45 interaction = experiment: HA-PRMT1/FLAG-NIP45 coimmunoprecipitation in 293T cells; assay type: cell-based; conditions: 293T cells transfected with HA-PRMT1 and FLAG-NIP45; 100μM (Adox 20μM)
Procedure, shortened: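 293T cells were co-transfected (Fugene HD) with HA-PRMT1 and FLAG-NIP45 vectors, then treated with DMSO, test compound (100μM) or Adox (20μM). Lysates in 100 mM NaCl, 50 mM TRIS pH 7.5, 0.1% TX-100 buffer were immunoprecipitated with anti-HA agarose and blotted for FLAG, then reprobed for HA. FLAG/HA association was quantified versus DMSO; three experiments.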

PRMT5 = PRMT5 (Homo sapiens, UniProt O14744); assay type: biochemical; conditions: PRMT5 immunoprecipitated from 293T cells, MBP as substrate
Procedure, shortened: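 PRMT5, or an isotype-control IP, was immunoprecipitated from 293 cell extracts and used in in vitro methylation reactions with MBP substrate at the indicated test compound concentrations. Reaction inputs were checked by immunoblotting with PRMT5 antisera. Representative of at least three independent experiments.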

PRMT1 [3] = experiment: HA-PRMT1/FLAG-PRMT1 coimmunoprecipitation; conditions: 100μM during coimmunoprecipitation
Procedure, shortened: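 HA-PRMT1 and FLAG-PRMT1 were expressed in separately transfected 293T cells. Equal volumes of the two lysates were mixed and incubated with DMSO or test compound (100μM) during the anti-HA agarose immunoprecipitation. Blots were probed with anti-FLAG. As a specificity control, IPs from vector-only cells were incubated with FLAG-NIP45 lysates.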

PRMT8 = PRMT8 (Homo sapiens, UniProt Q9NR22); experiment: In vitro methylation of GST-GAR by recombinant GST-PRMT8; assay type: biochemical; conditions: 30μM compound, GST-GAR substrate
Procedure, shortened: as §1

recombinant hPRMT1 = conditions: read-out: PRMT1 IC50; reported value using recombinant hPRMT1 and GST-Npl3 as substrate; cited from earlier work
Th1 cells = experiment: Th1 cell IFNγ production by ELISA; assay type: cell-based, mice; conditions: 100μM
Procedure, shortened: as §2

[4] = system: H3R17 methylation in 293T cells; experiment: Cellular H3R17 methylation immunoblot in 293T cells; assay type: cell-based; conditions: 293T cells over treatment period (data not shown)
Procedure, shortened: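 293T cells grown in DMEM were treated for 24 hrs with DMSO vehicle, test compound (100μM or 300μM) or Adox (20μM). Histone extracts were immunoblotted with anti-histone 3 dimethylarginine 17 antibody. Methylation was quantified relative to vehicle-treated samples. Toxicity was followed over the treatment period. Three independent experiments.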

T helper cells [5] = experiment: Viability of T helper cells; assay type: cell-based; conditions: T helper cells, 100 μM
[6] = Viability of T helper cells; assay type: cell-based; conditions: Balb/c, mouse, primary T helper cells
T helper cells [7] = experiment: T helper cell proliferation; assay type: cell-based, mice; conditions: anti-CD3 stimulated T helper cells, MTS assay
PRMT1 [8] = molecular target: PRMT1 (Rattus norvegicus, UniProt Q63009); experiment: UV crosslinking of [3H]SAM to GST-PRMT1; assay type: binding; conditions: 100μM inhibitor, 20μM [3H]SAM
Sequence of PRMT1 (Rattus norvegicus, UniProt Q63009) (Q63009 whole entry): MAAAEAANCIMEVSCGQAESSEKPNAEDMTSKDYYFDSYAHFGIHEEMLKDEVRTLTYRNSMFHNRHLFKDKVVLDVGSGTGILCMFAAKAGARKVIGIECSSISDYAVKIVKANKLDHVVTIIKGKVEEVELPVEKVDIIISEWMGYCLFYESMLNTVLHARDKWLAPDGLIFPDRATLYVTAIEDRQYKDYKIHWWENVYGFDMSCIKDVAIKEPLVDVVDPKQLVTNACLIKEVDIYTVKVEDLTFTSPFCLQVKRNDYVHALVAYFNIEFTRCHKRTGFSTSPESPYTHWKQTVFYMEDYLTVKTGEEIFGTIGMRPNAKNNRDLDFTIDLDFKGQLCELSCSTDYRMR

Sequence of PRMT6 (Q96LA8 whole entry, species assumed): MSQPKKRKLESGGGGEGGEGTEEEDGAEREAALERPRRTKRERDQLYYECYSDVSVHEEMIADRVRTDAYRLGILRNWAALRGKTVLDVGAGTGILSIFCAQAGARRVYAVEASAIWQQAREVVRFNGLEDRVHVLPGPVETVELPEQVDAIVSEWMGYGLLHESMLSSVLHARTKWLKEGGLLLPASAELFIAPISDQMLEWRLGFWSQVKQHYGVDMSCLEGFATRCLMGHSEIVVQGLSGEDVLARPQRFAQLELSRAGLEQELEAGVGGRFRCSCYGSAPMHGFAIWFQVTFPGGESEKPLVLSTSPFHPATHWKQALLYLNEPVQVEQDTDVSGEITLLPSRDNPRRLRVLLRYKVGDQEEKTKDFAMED
Sequence of PRMT5 (O14744 whole entry): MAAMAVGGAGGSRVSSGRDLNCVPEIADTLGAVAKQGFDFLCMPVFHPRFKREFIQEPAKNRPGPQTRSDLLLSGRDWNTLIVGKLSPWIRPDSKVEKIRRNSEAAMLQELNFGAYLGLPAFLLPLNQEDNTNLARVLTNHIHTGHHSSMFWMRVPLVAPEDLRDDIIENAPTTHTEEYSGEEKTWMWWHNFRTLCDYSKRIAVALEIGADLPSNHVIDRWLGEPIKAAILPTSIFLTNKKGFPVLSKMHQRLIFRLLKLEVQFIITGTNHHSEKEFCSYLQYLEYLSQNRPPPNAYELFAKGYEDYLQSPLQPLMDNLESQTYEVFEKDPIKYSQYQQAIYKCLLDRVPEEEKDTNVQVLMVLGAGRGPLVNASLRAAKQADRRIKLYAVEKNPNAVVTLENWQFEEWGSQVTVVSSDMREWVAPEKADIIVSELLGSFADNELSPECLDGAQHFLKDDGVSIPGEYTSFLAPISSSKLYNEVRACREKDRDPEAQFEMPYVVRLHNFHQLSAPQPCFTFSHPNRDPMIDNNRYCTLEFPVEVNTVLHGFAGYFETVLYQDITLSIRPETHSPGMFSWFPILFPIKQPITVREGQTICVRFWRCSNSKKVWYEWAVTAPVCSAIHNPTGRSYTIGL
Sequence of PRMT5 (Q9BQA1 whole entry partner): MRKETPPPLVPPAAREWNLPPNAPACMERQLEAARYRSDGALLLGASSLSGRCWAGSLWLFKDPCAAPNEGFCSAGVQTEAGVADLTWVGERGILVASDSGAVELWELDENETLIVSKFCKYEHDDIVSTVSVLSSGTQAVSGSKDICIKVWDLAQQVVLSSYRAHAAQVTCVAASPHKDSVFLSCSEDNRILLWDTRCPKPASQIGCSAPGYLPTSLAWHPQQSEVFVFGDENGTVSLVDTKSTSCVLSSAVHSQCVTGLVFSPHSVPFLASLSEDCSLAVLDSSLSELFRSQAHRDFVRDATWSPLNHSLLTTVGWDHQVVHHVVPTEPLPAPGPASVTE
Sequence of PRMT8 (Q9NR22 whole entry, species assumed): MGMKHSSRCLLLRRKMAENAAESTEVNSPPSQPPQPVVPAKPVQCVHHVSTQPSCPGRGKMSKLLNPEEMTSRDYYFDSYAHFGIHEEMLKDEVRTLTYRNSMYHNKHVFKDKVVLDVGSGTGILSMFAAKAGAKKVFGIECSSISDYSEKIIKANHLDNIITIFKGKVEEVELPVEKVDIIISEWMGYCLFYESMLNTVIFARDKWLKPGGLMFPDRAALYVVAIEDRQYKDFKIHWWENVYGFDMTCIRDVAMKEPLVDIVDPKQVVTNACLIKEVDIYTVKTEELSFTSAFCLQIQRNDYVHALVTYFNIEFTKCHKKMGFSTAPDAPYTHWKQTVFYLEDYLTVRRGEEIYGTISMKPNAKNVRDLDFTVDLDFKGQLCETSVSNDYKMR

With `O=C(Nc1ccc2c(O)cc(S(=O)(=O)O)cc2c1)Nc1ccc2c(O)cc(S(=O)(=O)O)cc2c1` [AMI-1] the “inhibition of GST-GAR methylation by PRMT6” value (PRMT6) was “less effective”, the “reduction of Th2 IL-4 levels” value (Th2 cells; anti-CD3 stimulated Th2 cells, ELISA) was “less than 40%” and the IC50 [1] was 170 ± 10.7 µM. The “effect on IL-4 promoter reporter activity” value [2] was “decreased promoter activity”, the “effect on PRMT1/NIP45 association” value (PRMT1/NIP45 interaction) was “interfered with the NIP45 and PRMT1 interaction” and the “inhibition of PRMT5 activity” value (PRMT5) was “ineffective”. For the same compound, the “effect on HA-PRMT1/FLAG-PRMT1 interaction (oligomerization)” value (PRMT1 [3]) was “did not interfere with the interaction”, the “inhibition of GST-GAR methylation by PRMT8” value (PRMT8) was “less effective” and the IC50 (recombinant hPRMT1) was 8.8 µM. The “reduction of Th1 IFNγ production” value (Th1 cells; anti-CD3 stimulated Th1 cells, ELISA) was “less than 40%”.

In the case of `Nc1ncnc2c1ncn2C(C=O)OC(C=O)CO` (centres unmarked) [Adox, adenosine dialdehyde], the cellular toxicity [4] is reported as “no cellular toxicity”, the “effect on IL-4 promoter reporter activity” value [2] is reported as “greatly diminished” and the “effect on PRMT1/NIP45 association” value (PRMT1/NIP45 interaction) is reported as “reduced the association”.

With `CSC[C@H]1O[C@@H](n2cnc3c(N)ncnc32)[C@H](O)[C@@H]1O` [MTA, methylthioadenosine] the “effect on IL-4 production” value (Th2 cells; Th2 cells) was “diminished”, the “% apoptotic” value (T helper cells [5]) was 4.9% and the “% necrotic” value (T helper cells [5]) was 4.2%. The viability at 100 µM [6] was 90.9%, the “effect on T helper cell proliferation” value (T helper cells [7]) was “inhibited T cell proliferation” and the “effect on IFNγ production” value (Th1 cells; Th1 cells) was “diminished”.

With `Nc1ncnc2c1ncn2[C@@H]1O[C@H](C[C@@H](N)CC[C@H](N)C(=O)O)[C@@H](O)[C@H]1O` [sinefungin] the “competition for SAM binding to PRMT1” value (PRMT1 [8]) was “competitive with SAM for binding”.
